This passage reports Activity, ED50 and IC50 results from ChEMBL document CHEMBL1124440, “Resolved N,N-dialkylated 2-amino-8-hydroxytetralins: stereoselective interactions with 5-HT1A receptors in the brain” (J Med Chem, 1989).

For experiment [1], the system named is Rattus norvegicus. The experiment in a line: No of rats exhibiting 5-HT motor syndrome tested in reserpinized rats at a subcutaneous dose of 32 umol/kg; 4 rats out of 4 showed activity. Format: functional.
The subject of experiment [2] is Rattus norvegicus. Briefly: No of rats exhibiting 5-HT motor syndrome tested in reserpinized rats at a subcutaneous dose of 10 umol/kg; 0 rats out of 3 showed activity. Format: functional.
The target in experiment [3] is T1, Tryptophan 5-hydroxylase 1 (Rattus norvegicus) (UniProt P09810).
T1 sequence (whole entry): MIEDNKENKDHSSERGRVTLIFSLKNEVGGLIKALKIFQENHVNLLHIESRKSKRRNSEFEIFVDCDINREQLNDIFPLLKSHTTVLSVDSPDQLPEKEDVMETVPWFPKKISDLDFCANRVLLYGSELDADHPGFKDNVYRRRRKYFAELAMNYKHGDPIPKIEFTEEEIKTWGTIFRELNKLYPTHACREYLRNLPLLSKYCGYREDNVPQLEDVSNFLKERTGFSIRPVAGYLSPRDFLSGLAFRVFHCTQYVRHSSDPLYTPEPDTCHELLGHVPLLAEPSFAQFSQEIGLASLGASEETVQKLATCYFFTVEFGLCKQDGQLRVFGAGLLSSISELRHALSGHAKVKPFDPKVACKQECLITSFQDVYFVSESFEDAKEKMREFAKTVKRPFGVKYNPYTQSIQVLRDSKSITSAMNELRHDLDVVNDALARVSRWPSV
The experiment in a line: Compound was tested for its effect on NSD 1015 induced accumulation of 5-HTP(ng/g) in rats in corpus striatum at a dosage of 3.2 umol/kg. It counts as functional. In outline: (§1)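 Rats given test drug s.c. in the neck as hydrochloride (5 mL/kg), not reserpine-pretreated; 30 min later NSD 1015 (60 mg/kg, i.e. 287 μmol/kg sc), killed 30 min after that. Brain regions dissected. 5-HTP measured by ion-pair reversed-phase HPLC with electrochemical detection. Mean ± SEM, n = 15 controls, 3–5 per dose; ANOVA with Dunnett's t test vs controls.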

Experiment [4] has as its system Rattus norvegicus. Briefly: No of rats exhibiting 5-HT motor syndrome tested in reserpinized rats at a subcutaneous dose of 3.2 umol/kg; 0 rats out of 3 showed activity. Format: functional.
The target in experiment [5] is T1, Tryptophan 5-hydroxylase 1 (Rattus norvegicus). The experiment in a line: Compound was tested for its effect on NSD 1015 induced accumulation of 5-HTP in rats in corpus striatum at a dosage of 32 umol/kg. Format: functional, tissue-based. In short, it runs like this:
as §1

Experiment [6] has the same target. The experiment in a line: Compound was tested for its effect on NSD 1015 induced accumulation of 5-HTP(ng/g) in rats in limbic system at a dosage of 32 umol/kg. It counts as functional, tissue-based. In outline: as §1
Experiment [7] has the same target. The experiment in a line: Compound was tested for its effect on NSD 1015 induced accumulation of 5-HTP(ng/g) in rats in limbic system at a dosage of 3.2 umol/kg. It counts as functional, tissue-based. In outline: as §1
The target is the same in experiment [8]. The experiment in a line: Compound was tested for its effect on NSD 1015 induced accumulation of 5-HTP(ng/g) in rats in limbic system at a dosage of 10 umol/kg. Format: functional, tissue-based. In short, it runs like this: as §1
Experiment [9] shares this target. Briefly: Approximate dose levels for a half maximal reduction of 5-HTP levels. It counts as functional. In outline: as §1
In experiment [10] the target is T2, 5-hydroxytryptamine receptor 1A (Rattus norvegicus, UniProt P19327).
T2 sequence (P19327 whole entry): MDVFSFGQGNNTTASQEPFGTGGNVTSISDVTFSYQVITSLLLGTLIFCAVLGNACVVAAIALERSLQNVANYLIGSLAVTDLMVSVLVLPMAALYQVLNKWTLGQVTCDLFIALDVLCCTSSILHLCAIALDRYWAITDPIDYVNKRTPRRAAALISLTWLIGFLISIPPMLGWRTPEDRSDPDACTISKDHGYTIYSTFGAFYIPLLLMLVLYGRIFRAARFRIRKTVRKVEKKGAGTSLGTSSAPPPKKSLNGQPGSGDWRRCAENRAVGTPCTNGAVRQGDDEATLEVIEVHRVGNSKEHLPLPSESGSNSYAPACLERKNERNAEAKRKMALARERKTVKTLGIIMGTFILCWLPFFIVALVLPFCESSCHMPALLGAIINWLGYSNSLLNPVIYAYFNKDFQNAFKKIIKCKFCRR
The experiment in a line: Concentration of compound required to inhibit cortical 5-hydroxytryptamine 1A receptor binding sites in rat brain was evaluated. Format: tissue-based.

Experiment [11] has as its target T1, Tryptophan 5-hydroxylase 1 (Rattus norvegicus). The experiment in a line: Compound was tested for its effect on NSD 1015 induced accumulation of 5-HTP in rats corpus striatum at a dosage of 10 umol/kg. Format: functional, tissue-based. In short, it runs like this:
as §1

The target is the same in experiment [12]. The experiment in a line: Compound was tested for its effect on NSD 1015 induced accumulation of 5-HTP(ng/g) in rats in limbic system at a dosage of 0.10 umol/kg. Format: functional, tissue-based. In short, it runs like this:
as §1

Experiment [13] shares this target. Briefly: Compound was tested for its effect on NSD 1015 induced accumulation of 5-HTP(ng/g) in rats in limbic system at a dosage of 0.32 umol/kg. It counts as functional, tissue-based. In short, it runs like this:
as §1

Experiment [14] shares this target. The experiment in a line: Compound was tested for its effect on NSD 1015 induced accumulation of 5-HTP(ng/g) in rats in limbic system at a dosage of 0.032 umol/kg. Format: functional. In outline: as §1
In experiment [15] the test system is Rattus norvegicus. The experiment in a line: No of rats exhibiting 5-HT motor syndrome tested in reserpinized rats at a subcutaneous dose of 0.32 umol/kg; 0 rats out of 5 showed activity. It counts as functional.
Experiment [16] addresses T1, Tryptophan 5-hydroxylase 1 (Rattus norvegicus). Briefly: Compound was tested for its effect on NSD 1015 induced accumulation of 5-HTP(ng/g) in rats in corpus striatum at a dosage of 1.0 umol/kg. It counts as functional. In short, it runs like this: as §1
Experiment [17] has the same target. Briefly: Compound was tested for its effect on NSD 1015 induced accumulation of 5-HTP in rats in corpus striatum at a dosage of 0.32 umol/kg. Format: functional, tissue-based. In outline: as §1
Experiment [18] has the same target. The experiment in a line: Compound was tested for its effect on NSD 1015 induced accumulation of 5-HTP(ng/g) in rats in limbic system at a dosage of 1.0 umol/kg. Format: functional, tissue-based. In short, it runs like this:
as §1

The target is the same in experiment [19]. Briefly: Compound was tested for its effect on NSD 1015 induced accumulation of 5-HTP(ng/g) in rats in corpus striatum at a dosage of 0.032 umol/kg. Format: functional. In short, it runs like this: as §1
The target is the same in experiment [20]. Briefly: Compound was tested for its effect on NSD 1015 induced accumulation of 5-HTP in rats corpus striatum at a dosage of 0.10 umol/kg. Format: functional, tissue-based. In outline:
as §1

Experiment [21] has as its system Rattus norvegicus. The experiment in a line: No of rats exhibiting 5-HT motor syndrome tested in reserpinized rats at a subcutaneous dose of 1.0 umol/kg; 4 rats out of 5 showed activity. It counts as functional.
Experiment [22] concerns the target T1, Tryptophan 5-hydroxylase 1 (Rattus norvegicus). Briefly: Compound was tested for its effect on NSD 1015 induced accumulation of 5-HTP(ng/g) in rats in corpus striatum at a dosage of 32 umol/kg. It counts as functional, tissue-based. In short, it runs like this:
as §1

Experiment [23] relates to Rattus norvegicus. Briefly: No of rats exhibiting 5-HT motor syndrome tested in reserpinized rats at a subcutaneous dose of 100 umol/kg; 4 rats out of 4 showed activity. It counts as functional.
Experiment [24] has as its target T1, Tryptophan 5-hydroxylase 1 (Rattus norvegicus). The experiment in a line: Compound was tested for its effect on NSD 1015 induced accumulation of 5-HTP(ng/g) in rats in corpus striatum at a dosage of 10 umol/kg. Format: functional. In short, it runs like this:
as §1

For experiment [25] the target is unchanged. Briefly: Compound was tested for its effect on NSD 1015 induced accumulation of 5-HTP(ng/g) in rats in limbic system at a dosage of 100 umol/kg. Format: functional, tissue-based. In outline:
as §1

The test system of experiment [26] is Rattus norvegicus. The experiment in a line: No of rats exhibiting 5-HT motor syndrome tested in reserpinized rats at a subcutaneous dose of 32 umol/kg; 0 rats out of 4 showed activity. It counts as functional.
For experiment [27], the target named is T1, Tryptophan 5-hydroxylase 1 (Rattus norvegicus). Briefly: Compound was tested for its effect on NSD 1015 induced accumulation of 5-HTP(ng/g) in rats in corpus striatum at a dosage of 100 umol/kg. It counts as functional, tissue-based. In short, it runs like this:
as §1

For experiment [28] the target is unchanged. The experiment in a line: Compound was tested for its effect on NSD 1015 induced accumulation of 5-HTP in rats in corpus striatum at a dosage of 3.2 umol/kg. It counts as functional. In outline: as §1
For experiment [29], the system named is Rattus norvegicus. Briefly: No of rats exhibiting 5-HT motor syndrome tested in reserpinized rats at a subcutaneous dose of 10 umol/kg; 0 rats out of 2 showed activity. Format: functional.
For experiment [30], the system named is Rattus norvegicus. Briefly: No of rats exhibiting 5-HT motor syndrome tested in reserpinized rats at a subcutaneous dose of a. 0.1 umol/kg; 0 rats out of 4 showed activity. It counts as functional.
The test system of experiment [31] is Rattus norvegicus. The experiment in a line: No of rats exhibiting 5-HT motor syndrome tested in reserpinized rats at a subcutaneous dose of 1.0 umol/kg; 3 rats out of 3 showed activity. Format: functional.
Experiment [32] deals with Rattus norvegicus. The experiment in a line: No of rats exhibiting 5-HT motor syndrome tested in reserpinized rats at a subcutaneous dose of 0.32 umol/kg; 4 rats out of 4 showd activity. Format: functional.

On to `CCCCN(CCCC)[C@H]1CCc2cccc(O)c2C1`, for which the Activity came out at 4 in [1]; 0 in [2]; 90 ng/g in experiment [3]; 0 in [4]; 45 ng/g in experiment [5]; 112 ng/g in experiment [6]. For the same compound, the Activity in [7] stood at 168 ng/g; in experiment [8] it was 95 ng/g; in experiment [11] it was 52 ng/g. Also, the ED50 in experiment [9] was found to be 5 µmol/kg. In [10], this compound returned an IC50 of 0.0462 µM.

Take `CCCN(CCC)[C@H]1CCc2cccc(O)c2C1`: the Activity in [12] was determined as 154 ng/g; in [13] it was 114 ng/g; in experiment [14], 157 ng/g; in experiment [15] it was 0; in experiment [16], 53 ng/g; in [17], 61 ng/g. Besides, the Activity was 75 ng/g in experiment [18], 95 ng/g in [19], 94 ng/g in [20] and 4 in experiment [21]. Further, the ED50 in [9] was determined as 0.2 µmol/kg.

`CN(C)[C@H]1CCc2cccc(O)c2C1`: the Activity in experiment [22] was 66 ng/g; in experiment [23], 4; in experiment [24], 69 ng/g; in experiment [25], 85 ng/g; in [26], 0; in [27] it was 45 ng/g. Besides, the Activity in experiment [6] was 128 ng/g; in experiment [28] it was 107 ng/g; in experiment [7] it was 178 ng/g; in [8], 162 ng/g; in [29], 0. In experiment [9], this compound came in with an ED50 of 20 µmol/kg. Further, the IC50 in experiment [10] is 0.675 µM.

As to `CCN(CC)[C@@H]1CCc2cccc(O)c2C1`, the Activity in experiment [12] came out at 110 ng/g; in experiment [13], 70 ng/g; in [14], 131 ng/g; in experiment [16], 47 ng/g; in [30], 0; in experiment [31], 3. For the same compound, the Activity worked out at 50 ng/g in experiment [17]; 72 ng/g in experiment [18]; 87 ng/g in experiment [19]; 68 ng/g in experiment [20]; 4 in experiment [32]. For the same compound, it took a dose of 0.05 µmol/kg to reach the 50% effect level in experiment [9] (ED50). For the same compound, the IC50 in experiment [10] is 0.00965 µM.
